Experimental data from ChEMBL document CHEMBL3286396, “Discovery and Synthesis of C-Nucleosides as Potential New Anti-HCV Agents” (ACS Med Chem Lett, 2014).

What was measured:
Hepatitis C virus [1] = test: Antiviral activity against Hepatitis C virus assessed as inhibition of subgenomic replicon RNA replication; format: functional, organism-based, Hepacivirus hominis
[2] = Cytotoxicity against human HuH7 cells by MTT assay; format: cell-based, Huh-7
In short: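 Huh-7-derived HCV replicon cell lines were used, with MTT as the vital dye read-out.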

[3] = Inhibition of N-terminal His6-tagged Hepatitis C virus genotype 1b isolate Con1 NS5B RNA-dependent RNA polymerase activity by plate reader analysis
Hepatitis C virus [4] = test: Antiviral activity against Hepatitis C virus genotype 1b infected in human HuH7 cells assessed as inhibition of subgenomic replicon RNA replication after 72 hrs by luciferase reporter assay; format: functional, cell-based, Hepacivirus hominis; settings: Huh-7, 72 h
[5] = Inhibition of Hepatitis C virus NS5B RNA-dependent RNA polymerase activity; parameters: species or system Hepacivirus hominis
[6] = target: T1, DNA polymerase subunit gamma-1 (Homo sapiens, UniProt P54098); test: Inhibition of human DNA polymerase gamma
T1 sequence (P54098 whole entry): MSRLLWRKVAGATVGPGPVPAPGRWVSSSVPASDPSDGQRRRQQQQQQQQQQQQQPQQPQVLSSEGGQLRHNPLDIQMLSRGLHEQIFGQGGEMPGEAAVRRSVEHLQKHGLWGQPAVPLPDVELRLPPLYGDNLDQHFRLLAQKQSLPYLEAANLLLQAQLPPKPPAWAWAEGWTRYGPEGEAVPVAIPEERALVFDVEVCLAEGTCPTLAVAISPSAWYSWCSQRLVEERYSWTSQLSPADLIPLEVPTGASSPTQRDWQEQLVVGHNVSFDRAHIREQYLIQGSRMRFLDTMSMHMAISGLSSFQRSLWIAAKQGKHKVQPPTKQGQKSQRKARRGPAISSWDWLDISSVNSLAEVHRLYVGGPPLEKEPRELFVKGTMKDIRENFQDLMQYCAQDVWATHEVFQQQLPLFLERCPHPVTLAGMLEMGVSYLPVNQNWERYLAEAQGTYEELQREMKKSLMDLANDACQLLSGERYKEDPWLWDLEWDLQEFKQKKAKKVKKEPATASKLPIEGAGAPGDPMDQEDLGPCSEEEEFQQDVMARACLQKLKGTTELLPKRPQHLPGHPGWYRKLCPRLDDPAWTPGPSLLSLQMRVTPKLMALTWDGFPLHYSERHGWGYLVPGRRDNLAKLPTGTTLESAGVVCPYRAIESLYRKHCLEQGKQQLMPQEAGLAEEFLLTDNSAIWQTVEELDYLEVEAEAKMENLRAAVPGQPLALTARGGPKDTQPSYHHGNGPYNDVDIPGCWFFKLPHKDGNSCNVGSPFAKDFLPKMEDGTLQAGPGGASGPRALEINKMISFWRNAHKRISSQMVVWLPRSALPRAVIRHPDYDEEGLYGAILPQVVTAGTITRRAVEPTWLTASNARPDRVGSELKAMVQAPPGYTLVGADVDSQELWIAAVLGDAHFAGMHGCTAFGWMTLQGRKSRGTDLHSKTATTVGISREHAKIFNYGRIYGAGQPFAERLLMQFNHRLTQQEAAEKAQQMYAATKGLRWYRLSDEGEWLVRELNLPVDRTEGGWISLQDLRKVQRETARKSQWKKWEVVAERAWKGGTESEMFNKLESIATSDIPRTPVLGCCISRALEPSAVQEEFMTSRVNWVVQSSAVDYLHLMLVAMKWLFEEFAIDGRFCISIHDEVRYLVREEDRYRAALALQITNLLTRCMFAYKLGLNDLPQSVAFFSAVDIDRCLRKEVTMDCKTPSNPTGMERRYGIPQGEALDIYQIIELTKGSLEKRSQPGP
In short: (§1)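 The nucleoside was tested in its triphosphate form against human DNA polymerases α, β and γ.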

[7] = target: T2, DNA polymerase alpha catalytic subunit (Homo sapiens, UniProt P09884); test: Inhibition of human DNA polymerase alpha; in short: as §1
T2 sequence (P09884 whole entry): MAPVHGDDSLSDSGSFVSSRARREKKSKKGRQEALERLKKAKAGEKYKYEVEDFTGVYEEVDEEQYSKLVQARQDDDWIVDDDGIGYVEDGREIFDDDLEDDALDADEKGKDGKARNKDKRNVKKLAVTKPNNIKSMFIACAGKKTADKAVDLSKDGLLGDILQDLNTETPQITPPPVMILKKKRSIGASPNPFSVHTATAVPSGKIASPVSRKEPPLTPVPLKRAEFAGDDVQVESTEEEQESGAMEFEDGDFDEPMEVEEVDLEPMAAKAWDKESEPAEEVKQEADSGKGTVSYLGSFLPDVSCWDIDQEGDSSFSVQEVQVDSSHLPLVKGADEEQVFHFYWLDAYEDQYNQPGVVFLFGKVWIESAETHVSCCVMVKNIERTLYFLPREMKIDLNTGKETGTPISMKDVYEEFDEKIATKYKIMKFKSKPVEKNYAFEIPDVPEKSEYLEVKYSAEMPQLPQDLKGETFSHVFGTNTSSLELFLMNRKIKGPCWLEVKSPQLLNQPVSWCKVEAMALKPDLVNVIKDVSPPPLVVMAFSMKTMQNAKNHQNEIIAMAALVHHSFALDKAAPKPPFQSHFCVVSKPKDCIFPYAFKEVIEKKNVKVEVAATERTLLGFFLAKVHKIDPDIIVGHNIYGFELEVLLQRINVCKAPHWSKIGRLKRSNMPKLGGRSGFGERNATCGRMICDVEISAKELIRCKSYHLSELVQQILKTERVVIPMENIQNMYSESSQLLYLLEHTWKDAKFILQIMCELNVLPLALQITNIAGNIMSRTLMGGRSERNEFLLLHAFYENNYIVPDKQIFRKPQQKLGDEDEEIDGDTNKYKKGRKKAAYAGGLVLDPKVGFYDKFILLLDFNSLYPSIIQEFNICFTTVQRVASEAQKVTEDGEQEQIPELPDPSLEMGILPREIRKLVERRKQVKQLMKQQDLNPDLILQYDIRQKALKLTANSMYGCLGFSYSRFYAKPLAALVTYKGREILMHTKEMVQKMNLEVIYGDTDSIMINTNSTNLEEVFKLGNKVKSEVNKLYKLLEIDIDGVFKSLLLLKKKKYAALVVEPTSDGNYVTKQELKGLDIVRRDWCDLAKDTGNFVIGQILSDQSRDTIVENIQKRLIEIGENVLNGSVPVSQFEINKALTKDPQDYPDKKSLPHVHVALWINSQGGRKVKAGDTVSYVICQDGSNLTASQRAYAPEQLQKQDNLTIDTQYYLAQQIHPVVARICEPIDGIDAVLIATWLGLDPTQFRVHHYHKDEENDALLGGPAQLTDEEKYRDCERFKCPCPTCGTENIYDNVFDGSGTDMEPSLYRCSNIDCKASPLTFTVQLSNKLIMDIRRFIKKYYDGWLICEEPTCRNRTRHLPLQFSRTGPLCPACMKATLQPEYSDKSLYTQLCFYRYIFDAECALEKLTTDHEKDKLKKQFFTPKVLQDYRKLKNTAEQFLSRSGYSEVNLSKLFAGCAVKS

DNA polymerase beta = DNA polymerase beta (Homo sapiens, UniProt P06746); test: Inhibition of human DNA polymerase beta; in short: as §1

Row | SMILES | EC50 (Hepatitis C virus [1]) | IC50 [3] | EC50 (Hepatitis C virus [4]) | CC50 [2] | further results
1 | C[C@@]1(O)[C@H](O)[C@@H](CO)O[C@H]1n1ccc2c(N)ncnc21 [BETA-2'-C-METHYL-7-DEAZA-ADENOSINE] | 0.3 µM | 0.2 µM | 0.2 µM | > 100 µM | IC50 [5]: 0.07 µM
2 | C[C@@]1(O)[C@H](O)[C@@H](COP(=O)(O)OP(=O)(O)OP(=O)(O)O)O[C@H]1c1ccc2c(N)ncnn12 | – | – | – | – | IC50 [6]: > 100 µM; IC50 [7]: > 100 µM; IC50 (DNA polymerase beta): > 100 µM
3 | C[C@@]1(O)[C@H](O)[C@@H](CO)O[C@H]1c1ccc2c(=O)[nH]c(N)nn12 | – | 0.21 µM | > 100 µM | > 100 µM | –

Continued, in another order:

Row | EC50 (Hepatitis C virus [1]) | IC50 [3] | EC50 (Hepatitis C virus [4]) | SMILES | CC50 [2] | further results
4 | > 50 µM | – | – | C[C@@]1(O)[C@H](O)[C@@H](CO)O[C@H]1n1ccc2c(O)nc(N)nc21 | – | –
5 | 2 µM | – | – | C[C@@]1(O)[C@H](O)[C@@H](CO)O[C@H]1n1cnc2c(=O)[nH]c(N)nc21 [2'-B-METHYL-GUANOSINE] | – | –
6 | – | 0.31 µM | > 100 µM | C[C@@]1(O)[C@H](O)[C@@H](CO)O[C@H]1c1cnc2c(=O)[nH]c(N)nn12 | > 100 µM | –
7 | – | 33 µM | > 100 µM | C[C@@]1(O)[C@H](O)[C@@H](CO)O[C@H]1c1cnn2c(N)ncnc12 | > 100 µM | –
8 | – | 0.55 µM | 1.3 µM | C[C@@]1(O)[C@H](O)[C@@H](CO)O[C@H]1c1cnc2c(N)ncnn12 | 34 µM | –
